Laboratory results taken from ChEMBL document CHEMBL3808299 (J Med Chem, 2016).
Active and inactive are the calls of the source. No cut-off for these calls is given here.

Tests used:
HUVEC [1] = assay: Antiproliferative activity against HUVEC assessed as inhibition of VEGF induced cell proliferation after 72 hrs by MTS assay; assay type: functional; settings: Homo sapiens
Summary of the method: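 HUVECs were seeded at 3,000 cells/well, attached overnight, then treated with varying drug concentrations. Metabolic activity was read with MTS/PMS after 72 h. GI50 is the mean ± SEM of at least two separate experiments run in triplicate.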

[2] = Inhibition of hedgehog pathway in mouse C3H10T1/2 cells assessed as downregulation of Gli1 mRNA expression after 24 hrs by qPCR method; assay type: cell-based; settings: C3H 10T1/2, 24 h
Summary of the method: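 Hh-ligand-stimulated C3H10T1/2 cells (recombinant mouse Sonic Hedgehog C25II) were exposed to a concentration series of compound for 24 h. Gli1 mRNA was read by qPCR. IC50 is the mean ± SEM of at least two separate experiments in triplicate.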

[3] = Inhibition of hedgehog pathway in mouse ASZ cells assessed as downregulation of Gli1 mRNA expression after 48 hrs by qPCR method; assay type: cell-based
Summary of the method: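 ASZ murine BCC cells, whose Hh signaling is constitutively active through a heterozygous PTCH1 mutation, got no added agonist. They were treated with a concentration series for 48 h and Gli1 mRNA was quantified by qPCR. IC50 is the mean ± SEM of at least two separate experiments in triplicate.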

[4] = Inhibition of hedgehog pathway in mouse C3H10T1/2 cells assessed as Gli1 mRNA expression at 1 uM after 24 hrs by qPCR method; assay type: cell-based; design: scale not given: the % may be the effect or the level left; settings: C3H 10T1/2
Summary of the method: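 C3H10T1/2 mouse embryonic fibroblasts were stimulated with recombinant mouse Sonic Hedgehog (C25II) and co-treated with compound at 1 μM for 24 h. Endogenous Gli1 mRNA was measured by qPCR and expressed as % of the Hh-ligand-only control (100%).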

[5] = Antiproliferative activity against mouse MERP MB cells assessed as cell growth inhibition using methyl-[3H]thymidine after 48 hrs by liquid scintillation spectrophotometry; assay type: functional; settings: Medulloblastoma cell
Summary of the method: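 Primary MB cells isolated from Math1-Cre-ER;Ptc fl/fl (MERP) mouse tumours were cultured in vitro and exposed to compound for 48 h to measure proliferation. GI50 is the mean ± SEM of at least two separate experiments in triplicate.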

HUVEC [6] = assay: Antiangiogenic activity against HUVEC assessed as inhibition of total tube length at 10 uM after 16 hrs by inverted microscopy; assay type: functional; settings: Homo sapiens
Summary of the method: (§1)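 HUVECs in M199 with 1% FBS and penicillin/streptomycin, 50,000 cells per well, on Matrigel diluted 1:1 with DMEM and set at 37°C. Cells attached for 20-30 min, then got DMSO, suramin (10 uM) or drug at 10, 1 or 0.1 μM for 16 h. Eight phase-contrast fields per well were imaged. Total tube length and junctions were scored relative to DMSO (100%). Each assay was repeated at least three times.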

HUVEC [7] = assay: Antiangiogenic activity against HUVEC assessed as inhibition of total tube junctions at 10 uM after 16 hrs by inverted microscopy; assay type: functional; settings: Homo sapiens; summary of the method: as §1
[8] = Inhibition of hedgehog pathway in mouse MERP MB cells assessed as downregulation of Gli1 mRNA expression after 48 hrs by qPCR method; assay type: cell-based
Summary of the method: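 Primary medulloblastoma cells from Math1-Cre-ER;Ptc fl/fl mice were incubated with compound for 48 h. Gli1 mRNA was measured by qPCR. IC50 is the mean ± SEM of two separate experiments.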

HUVEC [9] = assay: Antiangiogenic activity against HUVEC assessed as inhibition of total tube junctions at 1 uM after 16 hrs by inverted microscopy; assay type: functional, cell-based; settings: Homo sapiens; summary of the method: as §1
Cytochrome P450 3A4 = Cytochrome P450 3A4 (Homo sapiens, UniProt P08684); assay: Inhibition of CYP3A4 in human liver microsomes using testosterone as substrate after 10 mins by LC/MS/MS analysis; assay type: ADME
HUVEC [10] = assay: Antiangiogenic activity against HUVEC assessed as inhibition of total tube length at 1 uM after 16 hrs by inverted microscopy; assay type: functional, cell-based; settings: Homo sapiens; summary of the method: as §1

Sequence of Cytochrome P450 3A4 (P08684 whole entry): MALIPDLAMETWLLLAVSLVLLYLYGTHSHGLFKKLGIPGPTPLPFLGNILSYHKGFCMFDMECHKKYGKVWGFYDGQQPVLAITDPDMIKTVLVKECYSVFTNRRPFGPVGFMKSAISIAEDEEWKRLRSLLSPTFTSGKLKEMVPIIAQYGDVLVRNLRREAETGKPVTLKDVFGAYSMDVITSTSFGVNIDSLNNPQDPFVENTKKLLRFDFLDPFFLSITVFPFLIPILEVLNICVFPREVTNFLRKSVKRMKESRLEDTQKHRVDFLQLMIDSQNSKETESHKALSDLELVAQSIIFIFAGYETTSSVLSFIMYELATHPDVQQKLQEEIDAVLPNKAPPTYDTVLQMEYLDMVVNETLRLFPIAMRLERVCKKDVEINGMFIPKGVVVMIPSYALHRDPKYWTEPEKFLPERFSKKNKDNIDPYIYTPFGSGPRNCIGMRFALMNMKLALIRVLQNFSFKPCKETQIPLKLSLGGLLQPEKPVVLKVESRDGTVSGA

Structure (SMILES): CC[C@H](C)n1ncn(-c2ccc(N3CCN(c4ccc(OCC5COC(Cn6cncn6)(c6ccc(Cl)cc6Cl)O5)cc4)CC3)cc2)c1=O (stereo not given in full)
- GI50 (HUVEC [1]): 2500 nM
- IC50 [2]: 160 nM
- IC50 [3]: 140 nM
- Activity [4]: 6.9%

Structure (SMILES): CC[C@@H](C)n1ncn(-c2ccc(N3CCN(c4ccc(OC[C@H]5CO[C@@](C)(c6ccc(Cl)cc6Cl)O5)cc4)CC3)cc2)c1=O
- GI50 (HUVEC [1]): 65000 nM
- IC50 [2]: 6600 nM
- IC50 [3]: 2800 nM

Structure (SMILES): CCC(C)n1ncn(-c2ccc(N3CCN(c4ccc(OC[C@H]5CO[C@@](C)(c6ccc(Cl)cc6Cl)O5)cc4)CC3)cc2)c1=O (relative stereo)
- GI50 (HUVEC [1]): 3690 nM
- IC50 [2]: 850 nM
- GI50 [5]: 2900 nM
- IC50 [3]: 71 nM

Structure (SMILES): O=c1[nH]ncn1-c1ccc(N2CCN(c3ccc(OCC4COC(Cn5cncn5)(c5ccc(Cl)cc5Cl)O4)cc3)CC2)cc1 (stereo not given)
- GI50 (HUVEC [1]): 5800 nM
- IC50 [2]: 43 nM
- IC50 [3]: 120 nM
- Activity [4]: 1.1%

Structure (SMILES): CC[C@H](C)n1ncn(-c2ccc(N3CCN(c4ccc(OC[C@H]5CO[C@@](C)(c6ccc(Cl)cc6Cl)O5)cc4)CC3)cc2)c1=O
- GI50 (HUVEC [1]): 78300 nM
- IC50 [2]: > 10000 nM
- IC50 [3]: 550 nM

Structure (SMILES): CCC(C)n1ncn(-c2ccc(N3CCN(c4ccc(OCC5COC(Cn6cncn6)(c6ccccc6)O5)cc4)CC3)cc2)c1=O (stereo not given)
- GI50 (HUVEC [1]): 8300 nM
- IC50 [2]: 420 nM
- IC50 [3]: 450 nM
- Activity [4]: 13.1%

Structure (SMILES): CCC(C)n1ncn(-c2ccc(N3CCN(c4ccc(OCC5COC(C)(Cn6cncn6)O5)cc4)CC3)cc2)c1=O (stereo not given)
- GI50 (HUVEC [1]): 18400 nM
- Activity [4]: 61.4%

Structure (SMILES): Cc1ccc(C(=O)Nc2ccc(S(=O)(=O)O)c3cc(S(=O)(=O)O)cc(S(=O)(=O)O)c23)cc1NC(=O)c1cccc(NC(=O)Nc2cccc(C(=O)Nc3cc(C(=O)Nc4ccc(S(=O)(=O)O)c5cc(S(=O)(=O)O)cc(S(=O)(=O)O)c45)ccc3C)c2)c1 [SURAMIN]
- inhibition at 10 µM (HUVEC [6]): 51.9%
- inhibition at 10 µM (HUVEC [7]): 57.6%

Structure (SMILES): CCCn1ncn(-c2ccc(N3CCN(c4ccc(OC[C@@H]5CO[C@@](C)(c6ccc(Cl)cc6Cl)O5)cc4)CC3)cc2)c1=O
- GI50 (HUVEC [1]): 26500 nM
- IC50 [2]: 4100 nM
- IC50 [3]: 1300 nM

Structure (SMILES): CC[C@H](C)n1ncn(-c2ccc(N3CCN(c4ccc(OC[C@@H]5CO[C@](C)(c6ccc(Cl)cc6Cl)O5)cc4)CC3)cc2)c1=O
- GI50 (HUVEC [1]): 2500 nM
- IC50 [2]: 1850 nM
- GI50 [5]: 390 nM
- IC50 [3]: 150 nM
- IC50 [8]: 260 nM

Structure (SMILES): CC[C@@H](C)n1ncn(-c2ccc(N3CCN(c4ccc(OC[C@H]5CO[C@](C)(c6ccc(Cl)cc6Cl)O5)cc4)CC3)cc2)c1=O
- inhibition (HUVEC [6]): inactive
- GI50 (HUVEC [1]): 12100 nM
- IC50 [2]: 540 nM
- inhibition (HUVEC [7]): inactive
- IC50 [3]: 130 nM

Structure (SMILES): O=[N+]([O-])c1ccc(N2CCN(c3ccc(OCC4COC(Cn5cncn5)(c5ccc(Cl)cc5Cl)O4)cc3)CC2)cc1 (stereo not given)
- GI50 (HUVEC [1]): 8400 nM
- IC50 [2]: 130 nM
- IC50 [3]: 90 nM
- Activity [4]: 1.5%

Structure (SMILES): CCC(C)n1ncn(-c2ccc(N3CCN(c4ccc(OCC5COC(C)(c6ccc(Cl)cc6Cl)O5)cc4)CC3)cc2)c1=O (stereo not given)
- GI50 (HUVEC [1]): 23800 nM
- IC50 [2]: 140 nM
- inhibition (HUVEC [9]): Active
- IC50 (Cytochrome P450 3A4): > 10000 nM
- IC50 [3]: 170 nM
- Activity [4]: 17.8%
- inhibition (HUVEC [10]): Active

Structure (SMILES): CCCn1ncn(-c2ccc(N3CCN(c4ccc(OC[C@H]5CO[C@@](C)(c6ccc(Cl)cc6Cl)O5)cc4)CC3)cc2)c1=O
- GI50 (HUVEC [1]): 24900 nM
- IC50 [2]: > 10000 nM
- IC50 [3]: 540 nM

Structure (SMILES): CC[C@@H](C)n1ncn(-c2ccc(N3CCN(c4ccc(OC[C@@H]5CO[C@@](C)(c6ccc(Cl)cc6Cl)O5)cc4)CC3)cc2)c1=O
- GI50 (HUVEC [1]): 53200 nM
- IC50 [2]: 190 nM
- GI50 [5]: 600 nM
- IC50 [3]: 22 nM
- IC50 [8]: 190 nM

Structure (SMILES): CCCn1ncn(-c2ccc(N3CCN(c4ccc(OCC5COC(Cn6cncn6)(c6ccc(Cl)cc6Cl)O5)cc4)CC3)cc2)c1=O (stereo not given)
- GI50 (HUVEC [1]): 4700 nM
- Activity [4]: 58.5%

Structure (SMILES): CCC(C)n1ncn(-c2ccc(N3CCN(c4ccc(OCC5COC(C)(C)O5)cc4)CC3)cc2)c1=O (stereo not given)
- GI50 (HUVEC [1]): > 100000 nM
- Activity [4]: 71.4%

Structure (SMILES): CCC(C)n1ncn(-c2ccc(N3CCN(c4ccc(OC[C@@H]5CO[C@@](C)(c6ccc(Cl)cc6Cl)O5)cc4)CC3)cc2)c1=O (stereo not given in full)
- GI50 (HUVEC [1]): 3320 nM
- IC50 [2]: 91 nM
- GI50 [5]: 2000 nM
- IC50 [3]: 77 nM

Structure (SMILES): CC[C@H](C)n1ncn(-c2ccc(N3CCN(c4ccc(OC[C@H]5CO[C@](C)(c6ccc(Cl)cc6Cl)O5)cc4)CC3)cc2)c1=O
- GI50 (HUVEC [1]): 7700 nM
- IC50 [2]: 1100 nM
- IC50 [3]: 2500 nM

Structure (SMILES): CC[C@@H](C)n1ncn(-c2ccc(N3CCN(c4ccc(OC[C@@H]5CO[C@](C)(c6ccc(Cl)cc6Cl)O5)cc4)CC3)cc2)c1=O
- inhibition (HUVEC [6]): inactive
- GI50 (HUVEC [1]): 12800 nM
- IC50 [2]: 2400 nM
- inhibition (HUVEC [7]): inactive
- GI50 [5]: 1000 nM
- IC50 [3]: 24 nM
- IC50 [8]: 290 nM

Structure (SMILES): CC[C@@H](C)n1ncn(-c2ccc(N3CCN(c4ccc(OCC5COC(Cn6cncn6)(c6ccc(Cl)cc6Cl)O5)cc4)CC3)cc2)c1=O (stereo not given in full)
- GI50 (HUVEC [1]): 1700 nM
- IC50 [2]: 140 nM
- IC50 [3]: 160 nM
- Activity [4]: 3%

Structure (SMILES): CCCn1ncn(-c2ccc(N3CCN(c4ccc(OC[C@@H]5CO[C@](C)(c6ccc(Cl)cc6Cl)O5)cc4)CC3)cc2)c1=O
- GI50 (HUVEC [1]): 49900 nM
- IC50 [2]: > 10000 nM
- IC50 [3]: 1400 nM

Structure (SMILES): CCC(C)n1ncn(-c2ccc(N3CCN(c4ccc(O)cc4)CC3)cc2)c1=O (stereo not given)
- GI50 (HUVEC [1]): > 100000 nM
- Activity [4]: 45.7%

Structure (SMILES): CC[C@@H]([C@H](C)O)n1ncn(-c2ccc(N3CCN(c4ccc(OC[C@@H]5CO[C@@](Cn6cncn6)(c6ccc(F)cc6F)C5)cc4)CC3)cc2)c1=O [POSACONAZOLE]
- GI50 (HUVEC [1]): 1600 nM
- IC50 [2]: 140 nM
- IC50 [3]: 540 nM

Structure (SMILES): CCCn1ncn(-c2ccc(N3CCN(c4ccc(OC[C@H]5CO[C@](C)(c6ccc(Cl)cc6Cl)O5)cc4)CC3)cc2)c1=O
- GI50 (HUVEC [1]): 84100 nM
- IC50 [2]: > 10000 nM
- GI50 [5]: 22400 nM
- IC50 [3]: 200 nM

Structure (SMILES): Nc1ccc(N2CCN(c3ccc(OCC4COC(Cn5cncn5)(c5ccc(Cl)cc5Cl)O4)cc3)CC2)cc1 (stereo not given)
- GI50 (HUVEC [1]): 42700 nM
- IC50 [2]: 160 nM
- GI50 [5]: 900 nM
- IC50 [3]: 120 nM
- Activity [4]: 6.1%

Structure (SMILES): CC[C@H](C)n1ncn(-c2ccc(N3CCN(c4ccc(OC[C@@H]5CO[C@@](C)(c6ccc(Cl)cc6Cl)O5)cc4)CC3)cc2)c1=O
- GI50 (HUVEC [1]): 18300 nM
- IC50 [2]: 470 nM
- IC50 [3]: 380 nM
